Usually IC50 stands for the concentration that gives 50% inhibition. For orientation: Papp A→B means how fast a substance crosses the layer from the apical side. Usually Papp B→A stands for the apparent permeability from the basolateral to the apical side of a cell layer. By ED50 is commonly meant the midpoint of the dose-response relation. As usually defined, the clearance is the volume of plasma or blood freed of the substance per unit of time. A word on the half-life: it is the time in which the quantity being followed falls by half. The term bioavailability denotes dose-corrected exposure relative to a reference, in per cent. Higher therefore signals much systemic uptake. The fraction unbound is the share of the substance not bound to proteins or other matrix.

Each structure is given as a SMILES string. Converted amounts (≈) assume the structure as drawn.

We go through seven compounds from ChEMBL document CHEMBL4196161, “Lead Optimization of 5-Aryl Benzimidazolone- and Oxindole-Based AMPA Receptor Modulators Selective for TARP γ-8” (ACS Med Chem Lett, 2018).

The nature of series [1]: Hepatic extraction ratio in human liver microsomes at 1 uM measured after 60 mins in presence of NADPH by LC-MS/MS analysis. It counts as ADME, microsome. The settings on record: read-out: ERH. Put shortly: (§1)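 Human or rat liver microsomal stability at 1 μM; results expressed as extraction ratio, i.e. predicted hepatic clearance divided by species-specific hepatic blood flow.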
A general note: Microsomes from liver hold many membrane-bound enzymes, among them those of drug oxidation.

Series [2] has as its target GRIA1/CACNG8 (Homo sapiens, UniProt P42261+Q8WXS5). Briefly: Modulation of recombinant human GluA1 flop isoform/TARPgamma8 expressed in HEK293F cells assessed as blockade of glutamate-induced calcium flux by calcium 5/6 dye based FLIPR assay. It is filed as cell-based. Put shortly: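 HEK-293 cells expressing a human GluA1o-γ-8 fusion construct; FLIPR calcium-flux read-out; pIC50 reported as mean and standard deviation of at least three assays run in triplicate.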

Series [3] in a line: Thermodynamic solubility of the compound in fasted state simulated intestinal fluid at pH 6.5 incubated under stirred condition for 3 days. The settings on record: read-out: Therm_solubility.
The nature of series [4]: Apparent permeability across apical to basolateral side in MDCK-MDR1 cells at 5 uM measured after 60 mins by LC-MS/MS analysis. It is filed as ADME, cell-based, Canis lupus familiaris. Conditions: dog. Put shortly:
(§2)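 Bidirectional apparent permeability measured in Madin–Darby canine kidney cells transfected with the MDR1 (P-gp) gene; Papp reported in ×10–6 cm/s.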

Series [5] can be described thus: Thermodynamic solubility of the compound in simulated gastric fluid at pH 1.6 incubated under stirred condition for 3 days. It is filed as physicochemical. Conditions: read-out: Therm_solubility. In a few lines:
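Thermodynamic solubility (μM) determined in simulated gastric fluid at pH 1.6 and in fasted state simulated intestinal fluid at pH 6.5.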

Series [6] is described as follows: Hepatic extraction ratio in rat liver microsomes at 1 uM measured after 60 mins in presence of NADPH by LC-MS/MS analysis. It is filed as ADME, microsome. The settings on record: read-out: ERH. Put shortly: as §1
Series [7] in a line: Apparent permeability across basolateral to apical side in MDCK-MDR1 cells at 5 uM measured after 60 mins by LC-MS/MS analysis. It counts as ADME, cell-based, Canis lupus familiaris. Conditions: dog. Put shortly: as §2
In series [8] the target is GRIA1/CACNG2 (Homo sapiens, UniProt P42261+Q9Y698). Briefly: Modulation of recombinant human GluA1 flop isoform/TARPgamma2 expressed in HEK293F cells assessed as blockade of glutamate-induced calcium flux by calcium 5/6 dye based FLIPR assay. It counts as cell-based. In a few lines:
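HEK-293 cells transiently expressing human GluA1o cotransfected with γ-2; FLIPR calcium-flux read-out; pIC50 reported; n = 1, run in triplicate.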
On the technique in general: A change in cytosolic calcium serves as a functional read-out for many receptors and channels.

Series [9] can be described thus: Volume of distribution at steady state in Sprague-Dawley rat at 1 mg/kg, iv administered as single dose by LC-MS/MS analysis. It is filed as ADME, organism-based. Conditions: in vivo, read-out: Vdss. Put shortly:
(§3)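 Single 1 mg/kg i.v. dose as a solution to Sprague–Dawley rats (n = 3/group); vehicle 20% HP-β-CD in one study series, 1:1 PEG400/H2O in the other; plasma PK parameters derived.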

For series [10], the system named is Rattus norvegicus. Briefly: Ex vivo receptor occupancy at GluA/TARPgamma8 in Sprague-Dawley rat assessed as reduction in [3H]JNJ-56022486 receptor labeling in hippocampus at 10 mg/kg, po at Tmax by autoradiography relative to control. It is filed as functional. Put shortly:
(§4)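 Rats (Sprague–Dawley, n = 2/dose group) dosed orally with suspensions in 0.5% HPMC at 3 or 10 mg/kg; hippocampal GluA/γ-8 occupancy at Tmax by ex vivo autoradiography with [3H]12 radiotracer; brain (ng/g) and plasma (ng/mL) concentrations taken at Tmax.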

The species entered for series [11] is Homo sapiens. Briefly: Selectivity ratio of IC50 for recombinant human GluA1 flop isoform/TARPgamma2 expressed in HEK293F cells to IC50 for recombinant human GluA1 flop isoform/TARPgamma8 expressed in HEK293F cells. It counts as cell-based. Put shortly: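 Calcium-flux (FLIPR) inhibition in HEK-293 cells, giving pIC50 for each receptor. For γ-8, cells expressed a human GluA1o–γ-8 fusion construct, with at least three assays run in triplicate and reported as mean ± SD. For γ-2, cells expressed human GluA1-flop cotransfected with γ-2. The ratio compares the γ-2 IC50 with the γ-8 IC50.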

The test system of series [12] is Rattus norvegicus. Briefly: Ex vivo receptor occupancy at GluA/TARPgamma8 in po dosed Sprague-Dawley rat assessed as plasma concentration causing reduction in [3H]JNJ-56022486 receptor labeling in hippocampus at 3 mg/kg, po at Tmax by autoradiography. It is filed as functional, organism-based. Put shortly: as §4
The test system of series [13] is Rattus norvegicus. As to the kind of experiment: Ex vivo receptor occupancy at GluA/TARPgamma8 in po dosed Sprague-Dawley rat assessed as reduction in [3H]JNJ-56022486 receptor labeling in hippocampus measured within 10 mins by autoradiography. It is filed as functional.
The nature of series [14]: Clearance in Sprague-Dawley rat at 1 mg/kg, iv administered as single dose by LC-MS/MS analysis. It is filed as ADME, organism-based. The settings on record: in vivo. Put shortly: as §3
The subject of series [15] is Rattus norvegicus. As to the kind of experiment: Ex vivo receptor occupancy at GluA/TARPgamma8 in po dosed Sprague-Dawley rat assessed as plasma concentration causing reduction in [3H]JNJ-56022486 receptor labeling in hippocampus at 10 mg/kg, po at Tmax by autoradiography. It counts as functional, organism-based. In a few lines: as §4
The nature of series [16]: Half life in Sprague-Dawley rat at 1 mg/kg, iv administered as single dose by LC-MS/MS analysis. It counts as ADME, organism-based. The settings on record: in vivo. Put shortly:
as §3

Series [17] in a line: Ratio of unbound brain to plasma concentration in Sprague-Dawley rat at 1 mg/kg, iv or 5 mg/kg, po administered as single dose by LC-MS/MS analysis. It is filed as ADME, organism-based. The settings on record: brain and plasma, read-out: K(p,uu,brain).
The nature of series [18]: Oral bioavailability in Sprague-Dawley rat at 5 mg/kg administered as single dose by LC-MS/MS analysis. Conditions: in vivo. It is filed as ADME, organism-based. Put shortly:
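Sprague–Dawley rats (n = 3/group) given compound as a solution in 20% HP-β-CD, 1 mg/kg i.v. and 5 mg/kg p.o.; plasma pharmacokinetics derived from these arms.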

A short description of series [19]: Protein binding in human plasma assessed as unbound fraction at 1 uM measured after 6 hrs by equilibrium dialysis method. It counts as ADME, cell-free. In a few lines:
(§5)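 Human or rat plasma protein binding at 1 μM compound, expressed as fraction unbound (fub).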
(In equilibrium dialysis free small molecules cross a membrane that holds back macromolecules.)

Series [20] is described as follows: Protein binding in rat plasma assessed as unbound fraction at 1 uM measured after 6 hrs by equilibrium dialysis method. It is filed as ADME, cell-free. Put shortly:
as §5

GRIA1/CACNG8, sequence (P42261 whole entry, the tested form may be a part, canonical isoform): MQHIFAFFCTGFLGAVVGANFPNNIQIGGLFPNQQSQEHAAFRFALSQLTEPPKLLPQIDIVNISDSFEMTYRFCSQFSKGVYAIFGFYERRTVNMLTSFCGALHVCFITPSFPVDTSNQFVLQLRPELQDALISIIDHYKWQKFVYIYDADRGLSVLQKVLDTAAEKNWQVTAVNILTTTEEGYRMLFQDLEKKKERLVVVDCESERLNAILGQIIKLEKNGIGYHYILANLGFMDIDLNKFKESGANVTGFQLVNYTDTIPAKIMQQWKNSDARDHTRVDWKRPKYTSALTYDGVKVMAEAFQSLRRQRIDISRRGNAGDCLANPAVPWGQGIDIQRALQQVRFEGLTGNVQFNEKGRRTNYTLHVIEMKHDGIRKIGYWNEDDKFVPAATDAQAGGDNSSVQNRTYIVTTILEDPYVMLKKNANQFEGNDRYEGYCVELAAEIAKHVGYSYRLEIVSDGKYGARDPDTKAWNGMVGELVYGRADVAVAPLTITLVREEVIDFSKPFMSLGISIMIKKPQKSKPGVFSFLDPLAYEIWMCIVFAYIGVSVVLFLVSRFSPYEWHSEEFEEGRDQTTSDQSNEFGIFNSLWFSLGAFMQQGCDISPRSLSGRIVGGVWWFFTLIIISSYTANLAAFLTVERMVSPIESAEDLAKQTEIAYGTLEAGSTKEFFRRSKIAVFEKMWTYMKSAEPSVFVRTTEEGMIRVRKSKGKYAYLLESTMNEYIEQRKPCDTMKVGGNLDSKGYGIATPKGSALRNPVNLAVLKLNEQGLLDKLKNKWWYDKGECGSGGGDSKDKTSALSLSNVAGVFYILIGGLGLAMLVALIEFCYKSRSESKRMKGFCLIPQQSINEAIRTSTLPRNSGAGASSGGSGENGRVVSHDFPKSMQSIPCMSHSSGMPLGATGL
GRIA1/CACNG8, sequence (Q8WXS5 whole entry, the tested form may be a part, canonical isoform): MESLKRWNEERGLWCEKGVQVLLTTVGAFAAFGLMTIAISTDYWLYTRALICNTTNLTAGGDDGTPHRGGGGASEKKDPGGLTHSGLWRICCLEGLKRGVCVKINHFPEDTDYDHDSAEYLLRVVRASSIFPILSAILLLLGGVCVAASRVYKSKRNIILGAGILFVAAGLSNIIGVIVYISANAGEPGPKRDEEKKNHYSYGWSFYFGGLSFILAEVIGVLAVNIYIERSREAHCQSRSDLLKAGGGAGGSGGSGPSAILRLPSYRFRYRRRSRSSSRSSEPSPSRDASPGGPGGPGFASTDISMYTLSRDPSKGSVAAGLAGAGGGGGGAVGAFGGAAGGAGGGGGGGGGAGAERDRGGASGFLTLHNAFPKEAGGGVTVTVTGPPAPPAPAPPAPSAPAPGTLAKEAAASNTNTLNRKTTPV
GRIA1/CACNG2, sequence (P42261 whole entry, canonical isoform): as the sequence (P42261 whole entry, the tested form may be a part, canonical isoform) above
GRIA1/CACNG2, sequence (Q9Y698 whole entry, canonical isoform): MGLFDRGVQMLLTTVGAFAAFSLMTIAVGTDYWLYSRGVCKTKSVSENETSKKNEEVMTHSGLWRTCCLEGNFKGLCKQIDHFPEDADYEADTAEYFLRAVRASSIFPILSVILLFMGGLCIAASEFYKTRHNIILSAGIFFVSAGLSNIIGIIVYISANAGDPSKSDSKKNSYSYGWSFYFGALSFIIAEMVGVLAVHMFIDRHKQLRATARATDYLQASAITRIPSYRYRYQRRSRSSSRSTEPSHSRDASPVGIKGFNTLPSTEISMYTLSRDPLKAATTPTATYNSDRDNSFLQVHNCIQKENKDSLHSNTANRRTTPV

On to `N#Cc1cccc(Cl)c1-c1ccc2[nH]c(=O)[nH]c2c1`, for which the figures for the hepatic extraction ratio at 1 h, 1 µM in series [1] and in series [6] were < 0.3 and < 0.2, respectively. Further, the IC50 is 0.251 µM in [2] and > 10 µM in series [8]. The solubility thermodynamic at 72 h was 5 µM (≈ 1.35 µg/mL) in series [3] and < 4 µM in [5]. Also, the Papp A→B at 1 h, 5 µM in series [4] turned out to be 14 ×10⁻⁶ cm/s. Also, in series [7], the Papp B→A at 1 h, 5 µM was found to be 70 ×10⁻⁶ cm/s.
As to `Cc1cc(-c2c(Cl)cncc2OC(F)(F)F)cc2c1NC(=O)C2`, in series [9], the Vd came out at 2.7 L/kg. For the same compound, in [10], the Occ is given as 86%. The hepatic extraction ratio at 1 h, 1 µM in series [1] was < 0.3; in series [6], 0.5. In addition, in series [11], the Ratio IC50 was > 1000. The results for the half-maximal inhibitory concentration (IC50) in [2] and in series [8] were 0.00251 µM and > 10 µM, respectively. Besides, the solubility thermodynamic at 72 h in series [3] is 45 µM (≈ 15.4 µg/mL); in series [5] it was 11 µM (≈ 3.77 µg/mL). Further, the apical-to-basolateral permeability (Papp A→B) at 1 h, 5 µM in series [4] came out at 44 ×10⁻⁶ cm/s. Besides, the Papp B→A at 1 h, 5 µM in series [7] was found to be 51 ×10⁻⁶ cm/s. Further, the values for the Cp in series [12] and in series [15] were 87 ng/mL and 2050 ng/mL, respectively. In addition, in series [13], the ED50 was found to be 5.4 mg/kg. Moreover, the clearance in series [14] was found to be 37 mL/min/kg. The same compound gave a half-life in series [16] of 1.4 h.
As for `O=c1[nH]c2ccc(-c3c(Cl)cncc3Cl)cc2[nH]1`, the hepatic extraction ratio at 1 h, 1 µM in [1] is < 0.3; in series [6], < 0.2. Further, the results for the IC50 in [2] and in series [8] were 0.251 µM and > 10 µM, respectively. The values for the solubility thermodynamic at 72 h in series [3] and in [5] were 52 µM (≈ 14.6 µg/mL) and 42 µM (≈ 11.8 µg/mL), respectively. Moreover, in series [4], the Papp A→B at 1 h, 5 µM was determined as 16 ×10⁻⁶ cm/s. Also, in series [7], the basolateral-to-apical permeability (Papp B→A) at 1 h, 5 µM was 83 ×10⁻⁶ cm/s.
Regarding `O=C1Cc2cc(-c3c(Cl)cccc3OC(F)(F)F)cc(F)c2N1`, the half-inhibitory concentration (IC50) in [2] was 0.00251 µM.
For the compound `Cc1cccc(C)c1-c1ccc2[nH]c(=O)[nH]c2c1`, the Kp uu in series [17] amounted to 0.3. Moreover, the hepatic extraction ratio at 1 h, 1 µM in [1] worked out at 0.3; in [6], 0.5. The values for the solubility thermodynamic at 72 h in series [3] and in series [5] were 276 µM (≈ 65.8 µg/mL) and 5 µM (≈ 1.19 µg/mL), respectively. Moreover, the apical-to-basolateral permeability (Papp A→B) at 1 h, 5 µM in series [4] came out at 42 ×10⁻⁶ cm/s. Moreover, the Papp B→A at 1 h, 5 µM in series [7] stood at 34 ×10⁻⁶ cm/s. Besides, the bioavailability in series [18] was determined as 68%. Further, the clearance in series [14] is 9 mL/min/kg. For the same compound, the IC50 in series [8] was > 10 µM.
Regarding `Cc1cc(-c2c(Cl)cncc2OC(F)F)cc2c1NC(=O)C2`, the Vd in series [9] amounted to 1.9 L/kg. In series [10], the Occ is recorded as 72%. Further, the hepatic extraction ratio at 1 h, 1 µM in series [1] was < 0.3; in series [6] it was 0.4. In addition, the Ratio IC50 in series [11] is > 1000. The solubility thermodynamic at 72 h in series [3] was 64 µM (≈ 20.8 µg/mL); in series [5], 140 µM (≈ 45.5 µg/mL). The Papp A→B at 1 h, 5 µM in [4] amounted to 34 ×10⁻⁶ cm/s. Also, the apparent permeability from basolateral to apical (Papp B→A) at 1 h, 5 µM in series [7] was 66 ×10⁻⁶ cm/s. The compound further gave a clearance in [14] of 19 mL/min/kg. Further, the concentration for half-maximal inhibition (IC50) in series [8] is > 10 µM. Besides, the half-life in [16] was 1.2 h.
Turning to `O=c1[nH]c2ccc(-c3c(Cl)cccc3Cl)cc2[nH]1`, the free fraction (fraction unbound) at 6 h, 1 µM in series [19] is 0.5; in [20], 0.6. Also, the hepatic extraction ratio at 1 h, 1 µM in [1] is < 0.3; in [6] it was 0.3. Moreover, the IC50 in series [2] was 0.0501 µM; in [8], > 10 µM. The results for the solubility thermodynamic at 72 h in series [3] and in [5] were 69 µM (≈ 19.3 µg/mL) and < 4 µM, respectively. Moreover, the apical-to-basolateral permeability (Papp A→B) at 1 h, 5 µM in series [4] turned out to be 26 ×10⁻⁶ cm/s. Further, the Papp B→A at 1 h, 5 µM in series [7] worked out at 49 ×10⁻⁶ cm/s.
